Screening results: PubChem BioAssay, several laboratories
procasp3 activ = activators of human procaspase-3; P42574; recombinant procaspase-3 D3A, Ac-DEVD-pNA absorbance 405 nm; activation, % at 8.5 µM; hit rate 0.11% among 330,000; AID 463141;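 active = activation above the mean of all tested compounds plus 3 SD, cut at about 21% in these data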;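 also: 0% = DMSO alone and 100% = DMSO wells spiked with extra 5 µM PC-3 D3A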
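Technique: 405 nm absorbance of p-nitroaniline, reads at 0 and 120 min; Test system: Procaspase-3 D3A mutant; Incubation: 1 h enzyme-compound preincubation, then 2 h substrate reaction, 25 °C; Repeats: singlicate, each compound tested once; Benchmarks: low control DMSO wells, high control DMSO plus 5 µM PC-3 D3A.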
PolyA inh = blocks polyadenylation in yeast reporter cells. S. cerevisiae SKY197-pL101 polyadenylation reporter, beta-gal luminescence; efflux-impaired pdr1/pdr3 knockout yeast; score 100 = 6 SD above DMSO. hit rate 0.02% among 300,000. activity score, % at 12 µM;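 active = lowest replicate activity score at least 50, where 100 means six control SD above control mean; inconclusive = lowest score under 50 but half or more replicates reach 50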;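 also: yeast exposed to compound for 9 h at 30 °C; higher score means more reporter readthrough which indicates perturbed polyadenylation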
proCasp7 act = counter-screen for procaspase-3 activators: activators of human procaspase-7; AID 463210; hit rate 0.093% among 330,000; activation, % at 8.5 µM; recombinant procaspase-7, Ac-DEVD-pNA absorbance 405 nm; D23A/D198A/D206A triple mutant, cannot self-cleave; scale: DMSO 0, 5 µM enzyme 100;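 active = percent activation above the screen-wide mean plus 3 SD, cut at about 25% in these data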
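signal = Epi-absorbance of released pNA at 405 nm, two timepoints | assay system = Uncleavable procaspase-7 mutant enzyme | reagent = Ac-DEVD-pNA substrate, 400 µM as added | times = 1 h enzyme–compound preincubation and 2 h substrate reaction, both 25 °C | benchmarks = low DMSO alone, high DMSO plus 5 µM PC-7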
AHR activator = human AHR activation; P35869; AID 2796; AHR-responsive luciferase reporter cells, luminescence; hit rate 2.5% among 320,000; activation, % at 5 µM; in the data active = activation above about 47%;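 also: 0% = vehicle wells and 100% = reference agonist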
Target sequence (P35869 whole entry, looked up): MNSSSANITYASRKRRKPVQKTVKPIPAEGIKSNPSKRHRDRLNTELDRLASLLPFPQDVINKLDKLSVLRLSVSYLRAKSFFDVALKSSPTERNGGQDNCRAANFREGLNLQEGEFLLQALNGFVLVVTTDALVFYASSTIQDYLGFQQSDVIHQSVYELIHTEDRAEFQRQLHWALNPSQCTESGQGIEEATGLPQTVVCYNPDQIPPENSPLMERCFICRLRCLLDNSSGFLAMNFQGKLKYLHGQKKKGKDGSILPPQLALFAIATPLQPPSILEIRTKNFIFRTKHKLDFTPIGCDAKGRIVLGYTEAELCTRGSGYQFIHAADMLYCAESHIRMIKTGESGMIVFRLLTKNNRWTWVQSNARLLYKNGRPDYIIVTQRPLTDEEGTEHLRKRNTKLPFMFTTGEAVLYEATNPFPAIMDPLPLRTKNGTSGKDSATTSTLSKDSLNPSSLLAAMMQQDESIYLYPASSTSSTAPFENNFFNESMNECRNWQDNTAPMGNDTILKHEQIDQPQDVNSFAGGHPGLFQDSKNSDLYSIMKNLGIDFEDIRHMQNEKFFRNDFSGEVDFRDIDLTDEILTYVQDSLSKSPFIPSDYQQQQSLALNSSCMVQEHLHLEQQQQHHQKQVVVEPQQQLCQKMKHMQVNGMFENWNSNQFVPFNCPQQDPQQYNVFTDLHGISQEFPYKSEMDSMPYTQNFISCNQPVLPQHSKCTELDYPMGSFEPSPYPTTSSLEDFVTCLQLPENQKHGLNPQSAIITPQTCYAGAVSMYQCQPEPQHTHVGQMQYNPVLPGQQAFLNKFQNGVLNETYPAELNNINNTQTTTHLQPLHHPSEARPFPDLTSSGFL
AHR act confirm = human AHR activation, confirmation; shares compounds with AHR activator; human cells, AHR-responsive luciferase reporter, luminescence; activation, % at 9 µM; hit rate 87% among 2,300; AID 2845; in the data active = activation above about 49%;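 also: HepG2 hepatoma cells carrying a DRE-driven firefly luciferase reporter; 0% = vehicle wells and 100% = reference agonist wells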
PXR act counter = activates human PXR in AHR activator counter-screen; shares compounds with AHR activator; cell-based PXR reporter, luciferase luminescence; activation, % at 11.6 µM; hit rate 88% among 2,300; AID 434939; in the data active = activation above about 11%;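 also: human hepatoma DPX-2 cells expressing full-length human PXR; 0% = DMSO and 100% = reference agonist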
The depositor's hits bear a star; u = inconclusive; x = not tested or not shown. Only some compounds are listed: those with a hit (about 2.6% of all), similar ones and a draw of the others.

SMILES | procasp3 activ | PolyA inh | proCasp7 act | AHR activator | AHR act confirm | PXR act counter
Cn1ccnc1SCC(=O)NC1(C#N)CCCCC1 | 7.2 | 16.8 | 2.0 | -0.8 | x | x
Cc1nc(N2N=C3/C(=C/c4ccc(F)cc4)CCCC3C2c2ccc(F)cc2)sc1C(=O)N(C)C (stereo not given) | -17.7 | -3.5 | -12.1 | 92.0* | 93.0* | 114.7*
O=C(c1ccc(CNS(=O)(=O)c2ccc(Br)cc2)cc1)N1CCCCC1 | 0.6 | -6.4 | -0.9 | 0.2 | x | x
Cc1cccc(-c2cc3nc(-c4ccccc4)cc(=O)n3[nH]2)c1 | 2.7 | -5.2 | 3.9 | 89.1* | 104.8* | 33.8*
Cc1ccc(-n2nc3cc(C)c(N)cc3n2)cc1 | 8.6 | -1.0 | 11.5 | 22.5 | x | x
C/C(=N\NC(=S)NC(C)C)c1ccc(-n2ccnc2)cc1 | 3.7 | 15.4 | -6.0 | 122.0* | 76.8* | 13.9*
O=C1c2ccccc2C(=O)N1OCc1cccc(Cl)c1 | 0.0 | 1.2 | 3.5 | -1.1 | x | x
CN(C)c1nc2c(c(=O)[nH]c(=O)n2C)n1CCCc1ccccc1 | 2.0 | 7.5 | 3.6 | 4.3 | x | x
O=C(NCCOc1ccccc1)c1cc([N+](=O)[O-])ccc1N1CCOCC1 | 3.2 | x | -28.7 | 1.7 | x | x
COc1cccc(-c2sc3ccccc3c2-c2ccc(OCCN(C)C)cc2)c1 | 3.2 | x | 4.8 | -0.6 | x | x
CCOC(=O)N1CCN(C(=O)c2ccc3c(c2)sc2nc(-c4ccc(OC)cc4)cn23)CC1 | 3.7 | 7.0 | 5.1 | -2.8 | x | x
CC(OC(=O)/C=C/c1ccc2ccccc2n1)C(=O)Nc1ccc(S(N)(=O)=O)cc1 (stereo not given) | -8.4 | 11.6 | 1.6 | 9.4 | x | x
COc1cc(/C=C/c2ccc3cccc(O)c3n2)cc(OC)c1OC | -3.1 | -10.3 | 4.6 | -2.8 | x | x
Cc1cc(NC(=O)c2ccccc2)ccc1NC(=O)c1ccccc1Cl | 5.6 | -8.5 | -4.9 | 22.1 | x | x
COc1c2occc2c(OC)c2c(=O)cc(C)oc12 | 2.6 | 10.5 | 8.1 | 103.8* | 76.6* | 13.3*
CCOC(=O)CNC(=O)Cn1cnc2c(cnn2-c2ccc(C)cc2)c1=O | 8.6 | 1.1 | 9.2 | -0.3 | x | x
Cc1ccc(S(=O)(=O)N2CCC(NC(=O)c3cccnc3)CC2)cc1Cl | 1.7 | 15.8 | 1.1 | 2.0 | x | x
Cc1cc(NC(=O)CSc2nnc(-c3ccccc3Cl)o2)no1 | 5.2 | -3.1 | -4.2 | 8.7 | x | x
COc1c(C(=O)Nc2nnc(C3CC3)s2)csc1Cl | -4.4 | 0.7 | 3.0 | 113.5* | 157.0* | 78.6*
O=C(COC(=O)CCSc1ccccc1Cl)NCc1ccco1 | 2.7 | -9.0 | -2.7 | 1.8 | x | x
CCOC(=O)c1cc(-c2csc(Nc3ccccc3Cl)n2)on1 | 5.7 | -4.2 | 3.1 | -0.9 | x | x
O=C(Nc1ccc(Cl)cc1)c1cccc(NC2=NC3CS(=O)(=O)CC3S2)c1 (stereo not given) | 5.3 | 1.8 | 0.1 | 181.9* | 117.0* | 18.7*
CCc1cc(=O)oc2cc(OCc3ccc(C(=O)O)o3)ccc12 | 2.8 | 14.1 | 0.5 | 8.7 | x | x
O=C(/C=C\c1cccs1)c1c(O)ccc2ccc(=O)oc12 | -1.5 | -3.9 | 1.4 | 84.8* | 97.0* | x
CC(=O)c1cc(Cl)ccc1OC(=O)c1ccco1 | -0.6 | 2.2 | -7.0 | 16.2 | x | x
SMILES | procasp3 activ | PolyA inh | proCasp7 act | AHR activator | AHR act confirm | PXR act counter
CC(C)NC(=O)Nc1cccc2c1O[C@H](CN(C)S(C)(=O)=O)[C@@H](C)CN([C@H](C)CO)C2=O | 1.9 | x | 1.5 | -0.8 | x | x
CN1/C(=C/C(=O)c2cccs2)Sc2ccccc21 | -44.9 | 13.4 | -36.3 | 86.3* | 115.2* | 22.9*
O=C(NC(=S)Nc1ccc(CN2CCOCC2)cc1)c1ccc(-c2cccc(Cl)c2)o1 | -16.4 | -15.7 | -13.2 | 90.3* | 66.7* | 20.1*
C/C(=N\NC(=O)c1c[nH]c2ccccc12)c1ccc(C)o1 | -7.2 | 5.3 | -1.1 | 82.1* | 119.5* | 17.2*
O=C(c1ccco1)N1CCN(C(=O)c2ccc(COc3ccc4c(c3)CCC4)o2)CC1 | -8.5 | 1.9 | 5.0 | 14.8 | x | x
COc1ccc(S(=O)(=O)N2CCCCCC2)cc1C(=O)N(CC(C)C)C1CCS(=O)(=O)C1 (stereo not given) | 8.5 | -11.7 | 3.6 | 2.6 | x | x
Cc1ccc(-n2c(C)nc3oc4ccccc4c(=O)c3c2=O)cc1 | 1.0 | -21.4 | 5.9 | 91.0* | 99.2* | 11.1*
CCn1nc(C(=O)Nc2ccccc2C)c(Cl)c1Cl | 3.0 | -11.9 | 1.1 | 90.3* | 26.0 | 17.4*
CC(OC(=O)c1cc(O)c2ccccc2c1O)C(=O)Nc1ccc(C(N)=O)cc1 (stereo not given) | -11.8 | 1.4 | 0.7 | 102.8* | 78.4* | 19.0*
Cc1c(/C(Cc2ccccc2)=N/O)c2ccccc2n1C | -6.4 | -2.2 | -1.2 | 88.4* | 111.1* | 178.2*
COc1ccc(OC)c(CCNC(=O)c2cccc(NC(=O)C3=C(C)OCCS3)c2)c1 | 1.3 | 13.6 | 1.0 | 22.1 | x | x
CN(C)c1ccc(/C=N/NC(=O)c2ccccc2)cc1 | 0.2 | 16.0 | -0.3 | 47.0* | x | x
CCCN=C(C)C1=C(O)c2ccccc2C1=O | -0.1 | 8.7 | -0.1 | -1.6 | x | x
ONC(=Nc1ccc(Cl)cc1)c1ccc(Cl)cc1 | -1.8 | -3.1 | -10.2 | 117.3* | 115.2* | 12.4*
Cc1ccc(-c2[nH]c(-c3ccccc3)nc2SCC(=O)NCC2CCCO2)cc1 (stereo not given) | 0.8 | 12.7 | -1.7 | 92.6* | 90.8* | 110.3*
CC(=O)Nc1sc(-c2ccc(Cl)cc2)nc1-c1ccccc1 | 4.0 | 0.1 | -5.1 | 92.1* | -4.1 | 15.8*
CN(C)c1ccncc1C(=O)Nc1ccc(F)cc1F | -5.0 | -8.0 | 1.9 | 3.1 | x | x
O=C(NC(=Nc1nc2ccccc2o1)NC(=O)c1ccccc1)c1ccccc1 | -0.5 | -10.6 | -2.4 | 30.3 | x | x
CC(=O)N1N=C(c2cccs2)CC1c1cccs1 (stereo not given) | 0.0 | 5.4 | -0.3 | 2.1 | x | x
CNC(=S)Nc1cccc(-c2cnc3ccccc3n2)c1 | -7.6 | -4.1 | 9.4 | 118.0* | 99.6* | 19.4*
O=C(COC(=O)COc1ccccc1)NC1CCS(=O)(=O)C1 (stereo not given) | 5.7 | x | 6.5 | -1.2 | x | x
COc1ccccc1CNC(=O)CSc1ccc(C(=O)Nc2ccccc2OC)cc1[N+](=O)[O-] | 0.5 | -3.8 | 3.6 | 89.7* | 85.2* | 104.9*
CNC(=S)N/N=C(\C)c1ccc(-n2ccnc2)cc1 | 0.7 | -13.8 | -1.6 | 6.4 | x | x
N#Cc1c2ccc([N+](=O)[O-])cc2[n+]([O-])n1-c1ccccc1 | -1.9 | x | 1.1 | 200.0* | 252.6* | 19.3*
CCOC(=O)N1CCN(C(=O)c2c[nH]c3ccc(S(=O)(=O)N(C)c4cccc(C)c4)cc3c2=O)CC1 | 7.6 | -2.4 | -1.8 | 0.1 | x | x
CCOc1ccccc1Oc1cn[nH]c1-c1ccc(OCC(=O)NN)cc1O | 0.0 | 1.2 | -8.0 | 106.8* | 67.8* | 14.9*
